Results from different studies.
Protocols differ between the studies behind these lines.
Target: Dual specificity protein kinase CLK2 (CLK2, Homo sapiens, UniProt P49760)
Method: competition with immobilised ligand

| SMILES | read-out | tested at | remaining binding [%] |
| --- | --- | --- | --- |
| FC(F)(F)Oc1cccc(-c2cnc3ccc(-c4ccncc4)nn23)c1 | cell-free assay | 5 µM | 6.2 |
| COc1ccc2c(c1)O[C@H](c1ccc(OC)c(OC)c1)C[C@@H]2NC(=O)C1(c2ccc3c(c2)OC(F)(F)O3)CC1 | cell-free assay | 1 µM | 95 |
| Cc1cnc(Nc2ccc(C(=O)N3CCC(N4CCCC4)CC3)cc2)nc1-c1cc2ccccc2s1 | binding | 1 µM | 8.8 |
| COc1cnc(Nc2cccc(S(N)(=O)=O)c2)nc1N1CCN(c2ccccc2)C(=O)C1 | binding | 1 µM | 76 |
| O=C(NCC1CCOCC1)c1n[nH]cc1NC(=O)c1c(F)cccc1F | binding | 1 µM | 34 |
| O=C(NCCCN1CCOCC1)c1ccc(Nc2ncc(Cl)c(-c3ccc(Cl)s3)n2)cc1 | binding | 1 µM | 5.7 |
| Cc1cc(C)c(-n2ccn3nc(-c4cccnc4)cc23)cc1NC(=O)c1cc(C#N)cc(S(F)(F)(F)(F)F)c1 | cell-free assay | 0.1 µM | 91 |
| C=CC(=O)N1CCC(C(=O)NCC(=O)N2CCN(c3nc(-c4cnc(N)nc4C(F)F)nc(N4CCOCC4)n3)CC2)CC1 | binding | 1 µM | 91 |
| Nc1ncc2c(n1)-c1c([nH]c3ccc(C#CC4CC4)cc13)CCCC2 | binding | 1 µM | 96 |
| C[C@H](NC(=O)c1cnc2n1[C@](C)(Cc1ccc(C#N)cc1)C(=O)N2c1cc(Cl)c(F)c(Cl)c1)C(=O)NC1(c2ccccn2)CC1 | cell-free assay | 1 µM | 97 |
| CCN1CCN(Cc2ccc(C(=O)Nc3ccc(C)c(Oc4ccc5c(c4)CC(=O)N5)c3)cc2C(F)(F)F)CC1 | binding | 1 µM | 100 |
| O=C(c1ccc(Nc2ncc(Cl)c(-c3ccc(Cl)s3)n2)cc1)N1CCC(N2CCCC2)CC1 | binding | 1 µM | 5.2 |
| Nc1c(C(=O)NCc2ccc(C(=O)NCCCC3CCCCC3)cc2)cnn1-c1ccccc1 | cell-free assay | 0.1 µM | 100 |
